Results from ChEMBL document CHEMBL1135647, “New pyridobenzodiazepine derivatives: modifications of the basic side chain differentially modulate binding to dopamine (D(4.2), D(2L)) and serotonin (5-HT(2A)) receptors” (J Med Chem, 2002).

Legend:
[1] = target: T1, 5-hydroxytryptamine receptor 2A (Rattus norvegicus, UniProt P14842); experiment: In vitro binding affinity at 5-hydroxytryptamine 2A receptor in rat cortical membrane; type: cell membranes
Method in brief: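 Frontal cortex membranes from female Wistar rats, stored at -80 °C. Incubated 30 min at 37 °C with 1 nM [3H]ketanserin; nonspecific binding with 10 µM methysergide; protein 2 mg/mL final. Filtered on PEI-presoaked GF/C and counted by scintillation. Nine concentrations in triplicate per curve, at least duplicate curves after a 10-6/10^-7 M prescreen. Ki by Cheng-Prusoff.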

D(4) dopamine receptor [2] = target: T2, D(4) dopamine receptor (Homo sapiens, UniProt P21917); experiment: (§1) In vitro binding affinity at human cloned Dopamine receptor D4 expressed in Sf9 cell membranes
T2 sequence (P21917 whole entry): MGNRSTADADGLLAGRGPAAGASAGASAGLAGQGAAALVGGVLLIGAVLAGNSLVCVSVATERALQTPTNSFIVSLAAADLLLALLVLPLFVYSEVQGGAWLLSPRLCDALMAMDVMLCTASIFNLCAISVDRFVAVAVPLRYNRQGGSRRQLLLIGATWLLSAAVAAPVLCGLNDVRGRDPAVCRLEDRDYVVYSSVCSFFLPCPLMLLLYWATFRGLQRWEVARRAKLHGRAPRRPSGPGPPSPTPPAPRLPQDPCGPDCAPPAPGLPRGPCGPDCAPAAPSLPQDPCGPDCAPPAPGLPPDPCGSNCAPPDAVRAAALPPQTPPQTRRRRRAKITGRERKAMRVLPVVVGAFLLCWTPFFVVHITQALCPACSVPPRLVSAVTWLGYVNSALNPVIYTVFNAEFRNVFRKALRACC

[3] = target: T3, Adrenergic receptor alpha-1 (Rattus norvegicus, UniProt P15823+P23944+P43140); experiment: In vitro binding affinity at Alpha-1 adrenergic receptor in rat cortical tissues
T3 sequence (P15823 whole entry): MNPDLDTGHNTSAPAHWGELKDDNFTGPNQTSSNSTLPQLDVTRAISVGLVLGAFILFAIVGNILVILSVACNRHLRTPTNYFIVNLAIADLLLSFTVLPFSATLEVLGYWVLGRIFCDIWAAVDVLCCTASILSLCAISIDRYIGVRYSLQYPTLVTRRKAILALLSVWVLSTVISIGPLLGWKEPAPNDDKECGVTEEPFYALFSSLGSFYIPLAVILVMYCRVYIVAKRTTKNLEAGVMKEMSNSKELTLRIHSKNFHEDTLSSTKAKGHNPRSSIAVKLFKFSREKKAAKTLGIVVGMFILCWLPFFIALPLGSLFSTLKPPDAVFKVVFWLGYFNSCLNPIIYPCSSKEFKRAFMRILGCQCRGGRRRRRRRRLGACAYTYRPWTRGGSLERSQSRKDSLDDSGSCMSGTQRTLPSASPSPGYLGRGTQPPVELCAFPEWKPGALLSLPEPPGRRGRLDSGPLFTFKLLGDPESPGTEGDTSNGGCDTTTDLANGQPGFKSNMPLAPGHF
T3 sequence (P23944 whole entry): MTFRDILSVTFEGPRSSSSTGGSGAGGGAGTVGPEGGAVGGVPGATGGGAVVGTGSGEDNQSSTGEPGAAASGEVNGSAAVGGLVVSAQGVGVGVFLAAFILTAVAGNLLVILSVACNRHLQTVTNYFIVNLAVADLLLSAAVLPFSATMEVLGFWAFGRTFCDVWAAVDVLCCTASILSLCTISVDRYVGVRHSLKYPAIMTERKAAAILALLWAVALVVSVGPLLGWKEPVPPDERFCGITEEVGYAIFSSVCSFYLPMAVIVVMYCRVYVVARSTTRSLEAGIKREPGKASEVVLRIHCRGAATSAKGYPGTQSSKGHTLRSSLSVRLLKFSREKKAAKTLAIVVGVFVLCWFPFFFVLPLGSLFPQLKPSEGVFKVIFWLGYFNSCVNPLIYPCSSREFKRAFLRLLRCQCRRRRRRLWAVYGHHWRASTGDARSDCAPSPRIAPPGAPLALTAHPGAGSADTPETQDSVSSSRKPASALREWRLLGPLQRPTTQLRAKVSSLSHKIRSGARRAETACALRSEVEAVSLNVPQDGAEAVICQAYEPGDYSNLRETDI
T3 sequence (P43140 whole entry): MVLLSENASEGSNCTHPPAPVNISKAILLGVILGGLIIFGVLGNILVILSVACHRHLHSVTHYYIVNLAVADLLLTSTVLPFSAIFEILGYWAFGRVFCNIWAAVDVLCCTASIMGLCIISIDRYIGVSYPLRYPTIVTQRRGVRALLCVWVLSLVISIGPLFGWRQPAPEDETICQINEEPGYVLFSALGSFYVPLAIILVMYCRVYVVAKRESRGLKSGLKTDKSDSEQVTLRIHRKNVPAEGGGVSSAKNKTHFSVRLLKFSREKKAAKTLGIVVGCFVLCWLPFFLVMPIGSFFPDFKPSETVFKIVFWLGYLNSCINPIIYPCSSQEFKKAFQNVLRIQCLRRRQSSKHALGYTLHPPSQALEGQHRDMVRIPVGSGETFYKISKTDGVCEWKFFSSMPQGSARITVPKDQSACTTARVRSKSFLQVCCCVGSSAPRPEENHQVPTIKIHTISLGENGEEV

[4] = target: T1, 5-hydroxytryptamine receptor 2A; experiment: In vitro binding affinity at serotonin 5-hydroxytryptamine 2A receptor in rat cortical membrane; type: cell membranes
D(4) dopamine receptor [5] = target: T2, D(4) dopamine receptor; experiment: as §1; remark: listed apart in the source
Method in brief: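 Sf9 membranes expressing human cloned D4.2, in 50 mM Tris-HCl pH 7.4 with 5 mM MgCl2, 5 mM EDTA, 5 mM KCl and 1.5 mM CaCl2. […] Filtration on GF/C. Six to nine concentrations in duplicate. Ki by Cheng-Prusoff.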

Mus musculus [6] = experiment: Percentage of total immobility time after an intraperitoneal dose of 16 (mg/kg) in porsolt's test in mice; type: functional
Mus musculus [7] = experiment: Percentage of total immobility time after an intraperitoneal dose of 4 (mg/kg) in porsolt's test in mice; type: functional
Mus musculus [8] = experiment: Percentage of total immobility time after an intraperitoneal dose of 8 (mg/kg) in porsolt's test in mice; type: functional
Rattus norvegicus [9] = experiment: Compound was evaluated in paw test for the forelimb retraction in rat at effective dose of 20 (mg/kg); type: functional
Rattus norvegicus [10] = species: Rattus norvegicus; experiment: Compound was evaluated in paw test for the hindlimb retraction in rat
Mus musculus [11] = experiment: Percentage of total immobility time after an intraperitoneal dose of 16 (mg/kg) in porsolt's test; type: functional
Method in brief: (§2)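 Forced swimming (Porsolt) test in mice, with the compound given i.p. Immobility time was expressed as a percentage of the total immobility time of vehicle-treated animals. Significance was assessed against saline by Mann-Whitney U test, or against vehicle by analysis of variance with post hoc tests.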

Mus musculus [12] = experiment: Percentage of total immobility time after an intraperitoneal dose of 4 (mg/kg) in porsolt's test; type: functional; method in brief: as §2
Mus musculus [13] = experiment: Percentage of total immobility time after an intraperitoneal dose of 8 (mg/kg) in porsolt's test; type: functional; method in brief: as §2
Rattus norvegicus [14] = experiment: Compound was evaluated in paw test for the hindlimb retraction at effective dose of 5 (mg/kg); type: functional
Rattus norvegicus [15] = experiment: Compound was evaluated in paw test for the forelimb retraction at effective dose of 20 (mg/kg); type: functional
Mus musculus [16] = experiment: Percentage of total immobility time after an intraperitoneal dose of 30 (mg/kg) in porsolt's test; type: functional
Mus musculus [17] = experiment: Percentage of total immobility time after an intraperitoneal dose of 7.5 (mg/kg) in porsolt's test; type: functional
Mus musculus [18] = experiment: Percentage of total immobility time after an intraperitoneal dose of 15 (mg/kg) in porsolt's test

T1 sequence (P14842 whole entry): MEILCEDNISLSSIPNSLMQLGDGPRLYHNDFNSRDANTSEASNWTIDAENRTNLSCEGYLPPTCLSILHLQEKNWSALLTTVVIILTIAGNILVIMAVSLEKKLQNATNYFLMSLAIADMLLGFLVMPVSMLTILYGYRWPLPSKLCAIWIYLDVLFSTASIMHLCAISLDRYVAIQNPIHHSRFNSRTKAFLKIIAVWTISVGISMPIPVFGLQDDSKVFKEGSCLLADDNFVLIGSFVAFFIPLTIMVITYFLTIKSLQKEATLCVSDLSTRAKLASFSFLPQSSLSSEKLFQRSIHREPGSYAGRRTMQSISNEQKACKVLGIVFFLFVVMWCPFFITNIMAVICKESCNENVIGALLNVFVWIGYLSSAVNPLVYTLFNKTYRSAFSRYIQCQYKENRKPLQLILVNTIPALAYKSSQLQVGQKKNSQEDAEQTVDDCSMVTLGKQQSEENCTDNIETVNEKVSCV

Compound	Ki [1] [µM]	Ki (D(4) dopamine receptor [2]) [µM]	Ki [3] [µM]	also measured
Clc1ccc2c(c1)C(N1CCN(Cc3ccccc3)CC1)=Nc1cccnc1N2	> 1	0.109	> 1	–
Clc1ccc2c(c1)C(NC1CC3CCC(C1)N3Cc1ccccc1)=Nc1cccnc1N2 (stereo not given)	0.036	–	–	–
Cc1ccc2c(c1)C(NC1CC3CCC(C1)N3Cc1ccccc1)=Nc1cccnc1N2 (stereo not given)	0.034	0.131	–	–
Cc1ccc2c(c1)C(N1CCN(c3cccc(C(F)(F)F)c3)CC1)=Nc1cccnc1N2	> 1	> 1	> 1	–
Cc1ccc2c(c1)C(N1CCN(c3cccc(Cl)c3)CC1)=Nc1cccnc1N2	> 1	> 1	> 1	–
Cc1ccc2c(c1)C(N1CCN(Cc3ccccc3)CC1)=Nc1cccnc1N2	> 1	0.183	> 1	–
Clc1ccc2c(c1)C(N1CCN(c3ccccc3)CC1)=Nc1cccnc1N2	> 1	> 1	> 1	–
Cc1ccc2c(c1)C(NCCC1CCCN1C)=Nc1cccnc1N2 (stereo not given)	> 1	> 1	–	–
Clc1cccc(N2CCN(C3=Nc4cccnc4Nc4ccc(Cl)cc43)CC2)c1	> 1	> 1	–	–
Cc1ccc2c(c1)C(NCCN1CCOCC1)=Nc1cccnc1N2	> 1	> 1	–	–
Clc1ccc2c(c1)C(NCCN1CCOCC1)=Nc1cccnc1N2	–	> 1	> 1	–
Cc1ccc2c(c1)C(N1CCN(C)CC1)=Nc1cccnc1N2	–	0.036	0.108	Ki [4]: 0.037 µM
CN1CCN(C2=Nc3cc(Cl)ccc3Nc3ccccc32)CC1 [CLOZAPINE]	–	–	–	Immobility (Mus musculus [11]): 139%; Immobility (Mus musculus [12]): 95%; Immobility (Mus musculus [13]): 103%; Retraction time (Rattus norvegicus [9]): 1.1 s; Retraction time (Rattus norvegicus [14]): 30 s
O=C(CCCN1CCC(O)(c2ccc(Cl)cc2)CC1)c1ccc(F)cc1 [HALOPERIDOL]	–	–	–	Retraction time (Rattus norvegicus [15]): 22.5 s; Retraction time (Rattus norvegicus [14]): 30 s
CN(C)CCCN1c2ccccc2CCc2ccccc21 [IMIPRAMINE]	–	–	–	Immobility (Mus musculus [16]): 70%; Immobility (Mus musculus [17]): 98%; Immobility (Mus musculus [18]): 45%

Second part, led by results:

Ki [1] [µM]	Ki (D(4) dopamine receptor [2]) [µM]	Ki [3] [µM]	Compound	also measured
0.25	0.341	–	Clc1ccc2c(c1)C(NCCN1CCCC1)=Nc1cccnc1N2	–
–	> 1	> 1	Clc1ccc2c(c1)C(NCCc1ccccn1)=Nc1cccnc1N2	–
–	0.163	> 1	CN1CCCN(C2=Nc3cccnc3Nc3ccc(Cl)cc32)CC1	Ki [4]: 0.164 µM
0.034	0.048	–	Clc1ccc2c(c1)C(N1CCN(C3CCCCC3)CC1)=Nc1cccnc1N2	–
0.033	0.084	–	Cc1ccc2c(c1)C(N1CCN(C3CCCCC3)CC1)=Nc1cccnc1N2	–
0.15	> 1	> 1	Cc1ccc2c(c1)C(NCCN(C)C)=Nc1cccnc1N2	–
> 1	–	> 1	Cc1ccc2c(c1)C(N1CCN(c3ccccc3)CC1)=Nc1cccnc1N2	Ki (D(4) dopamine receptor [5]): > 1 µM
–	> 1	–	Cc1ccc2c(c1)C(NCCc1ccccn1)=Nc1cccnc1N2	–
0.081	0.089	0.163	Clc1ccc2c(c1)C(NC1CCN(Cc3ccccc3)CC1)=Nc1cccnc1N2	–
> 1	> 1	> 1	Cc1ccc2c(c1)C(NCCCN(C)C)=Nc1cccnc1N2	–
0.132	0.51	0.018	Cc1ccc2c(c1)C(NC1CCN(C)CC1)=Nc1cccnc1N2	–
0.123	0.393	–	CN1CCC(NC2=Nc3cccnc3Nc3ccc(Cl)cc32)CC1	–
0.303	0.356	–	Cc1ccc2c(c1)C(N1CCCN(C)CC1)=Nc1cccnc1N2	–
> 1	> 1	> 1	FC(F)(F)c1cccc(N2CCN(C3=Nc4cccnc4Nc4ccc(Cl)cc43)CC2)c1	–
0.357	> 1	0.063	Clc1ccc2c(c1)C(NCCN1CCCCC1)=Nc1cccnc1N2	–
0.048	0.046	0.1	Cc1ccc2c(c1)C(NC1CCN(Cc3ccccc3)CC1)=Nc1cccnc1N2	–
0.036	0.037	0.172	Cc1ccc2c(c1)C(N1CCN(CCc3ccccc3)CC1)=Nc1cccnc1N2	–
–	> 1	> 1	CN(C)CCCNC1=Nc2cccnc2Nc2ccc(Cl)cc21	–
0.103	0.04	0.367	Clc1ccc2c(c1)C(N1CCN(CCc3ccccc3)CC1)=Nc1cccnc1N2	Immobility (Mus musculus [6]): 49%; Immobility (Mus musculus [7]): 52%; Immobility (Mus musculus [8]): 36%; Retraction time (Rattus norvegicus [9]): 1 s; Retraction time (Rattus norvegicus [10]): 2.5 s
–	0.024	0.079	CN1CCN(C2=Nc3cccnc3Nc3ccc(Cl)cc32)CC1	Ki [4]: 0.035 µM
